# Source: PubChem BioAssay (The Scripps Research Institute Molecular Screening Center)
# CHRM5 agonist: agonists of human muscarinic M5 receptor (CHRM5) | P08912 | CHO-K1 hM5 cells, Fluo-8 calcium fluorescence; 0% DMSO wells, 100% maximal acetylcholine response | activation, % at 3 µM | actives 0.19% (n = 360,000);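 active = activation above the run's mean over test compounds plus 3 SD, cut at about 23% in these data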;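 also: signal is peak over basal fluorescence ratio across the kinetic read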
# M4 PAM: CHRM4 positive allosteric modulation | P08173 | CHO-K1 hM4/Gqi5, Fluo-8 calcium fluorescence, ACh EC20; 0% = ACh EC20, 100% = maximal ACh | activation, % at 3 µM | actives 0.4% (n = 360,000) | AID 624126;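 active = activation above its plate's cutoff, the mean activation of sample wells plus 3 SD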
# Target sequence (P08173 whole entry, looked up): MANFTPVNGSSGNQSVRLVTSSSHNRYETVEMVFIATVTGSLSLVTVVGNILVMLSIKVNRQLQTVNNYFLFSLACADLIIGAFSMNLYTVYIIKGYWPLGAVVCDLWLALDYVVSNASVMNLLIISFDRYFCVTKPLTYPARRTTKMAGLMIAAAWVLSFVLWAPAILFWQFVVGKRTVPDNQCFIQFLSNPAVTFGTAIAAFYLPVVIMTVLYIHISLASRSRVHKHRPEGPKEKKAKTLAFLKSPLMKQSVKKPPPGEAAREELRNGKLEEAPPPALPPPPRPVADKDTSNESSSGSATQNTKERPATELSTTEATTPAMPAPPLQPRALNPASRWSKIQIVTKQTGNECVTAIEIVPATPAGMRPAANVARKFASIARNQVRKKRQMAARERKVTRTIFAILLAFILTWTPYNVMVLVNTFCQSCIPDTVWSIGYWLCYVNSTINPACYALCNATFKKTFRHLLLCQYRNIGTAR
# CHRM4 agonist: CHRM4 agonism in calcium assay. P08173. CHO-K1 hM4/Gqi5, Fluo-8 calcium fluorescence; vehicle 0%, full acetylcholine response 100%. activation, % at 3 µM. actives 0.14% (n = 360,000);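 active = activation above the run mean over all test wells plus 3 SD, cut at about 32% in these data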;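 also: peak over basal fluorescence ratio per well then scaled between controls; 0% = DMSO wells and 100% = acetylcholine at EC100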
# CHRM5 PAM: CHRM5 positive allosteric modulation | P08912 | CHO-K1 hM5, Fluo-8 calcium, ACh EC20 PAM; 0% = ACh EC20, 100% = ACh EC100 | activation, % at 3 µM | actives 0.3% (n = 360,000) | AID 624038;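 active = activation above the run cutoff, the mean activation of all test compounds plus 3 SD, cut at about 18% in these data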
#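 Measured by: Fluo-8 calcium fluorescence; material: human M5 receptor in CHO-K1 cells; schedule: Post-acetylcholine fluorescence recording 140 s; benchmarks: low control EC20 acetylcholine (0%), high control EC100 acetylcholine (100%); read-out: Max/basal fluorescence ratio as % of EC20–EC100 ACh window; compound: single dose, 3 µM nominal final test concentration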
# M4 antag: antagonists of human muscarinic M4 receptor (CHRM4); actives 0.73% (n = 360,000); CHO-hM4 cells, ACh EC80, Fluo-8 calcium fluorescence; P08173; inhibition, % at 3 µM; AID 624125;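 active = inhibition above its plate's cutoff, the mean inhibition of sample wells plus 3 SD, cut at about 27% in these data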;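 also: 0% = acetylcholine EC80 with DMSO and 100% = DMSO without agonist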
# M5 antag: blocks acetylcholine activation of human M5 receptor; CHO-hM5 cells, Fluo-8 calcium fluorescence, ACh EC80; inhibition, % at 3 µM; actives 0.59% (n = 360,000); AID 624040;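 active = inhibition above a per-plate cutoff, the mean of that plate's test compounds plus 3 SD, cut at about 27% in these data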;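 also: 0% = acetylcholine EC80 with DMSO and 100% = DMSO without agonist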
# * marks the source's active call; other numbers are inactive results. Sampled rows, rich in hits. Any-hit rate of the full collection: about 1.8%.
SMILES,CHRM5 agonist,M4 PAM,CHRM4 agonist,CHRM5 PAM,M4 antag,M5 antag
COC(=O)CCC(=O)Nc1ccc(S(=O)(=O)N2CCCCCC2)cc1,-1.4,21.0,1.5,18.6*,-14.6,-6.6
COCCNC(=O)C1(C)CCCN(Cc2ccc3ccccc3c2Br)C1 (centres undefined),-0.7,-3.2,2.2,-7.6,-3.3,-0.4
Cc1ccccc1S(=O)(=O)NC1OC(=O)C(Cl)=C1Cl (centres undefined),1.9,1.3,0.4,1.6,-6.1,-6.6
O=C(CN1CCN(C(=O)CNC(=O)c2ccc3c(c2)OCO3)CC1)Nc1cccc(F)c1,1.4,7.8,1.2,19.0*,-17.3,-8.3
CCOC(=O)C1CCCN(C(=S)Nc2cccc(Cl)c2)C1 (centres undefined),32.8*,-4.3,6.0,-12.0,6.6,-1.9
N#C/C(=C\c1ccccc1)C(=O)NNS(=O)(=O)c1ccc(Br)cc1,2.4,6.7,0.8,18.9*,-0.8,4.3
CCOc1cc(C)c(S(=O)(=O)Nc2ccc3cn[nH]c3c2)cc1C,8.8,-2.0,14.3,-16.4,16.7,29.5*
CS(=O)(=O)N(CC(=O)N1CCCC1)c1cccc(Cl)c1,-6.8,4.5,0.2,28.4*,2.2,3.3
Oc1ccc(Cl)cc1CNCc1ccc(Cl)cc1,11.4,5.1,8.1,-0.2,-1.3,8.7
CCc1noc(C)c1C(=O)Nc1ccc(F)c(F)c1F,1.7,2.9,0.8,1.8,6.1,5.6
CCN(CC)c1ccc(S(=O)(=O)N2CCOCC2)cc1NC(=O)COC(=O)/C=C/c1ccc(C)o1,-2.4,-8.7,22.1,-34.0,10.8,31.1*
CC1CCCC(C)N1CCOc1cc(N)ccc1C#N (centres undefined),-6.6,-1.2,1.2,2.0,6.1,13.3
CC(C)(C)N(Cc1ccccc1)C(=O)c1ccc(Cl)cc1[N+](=O)[O-],-9.2,-18.0,2.3,-19.2,26.8*,11.4
COc1ccccc1OCC(=O)Nc1ccc(CSc2ccccc2)cc1C,12.0,7.2,0.2,49.1*,1.5,-0.2
CCOC(=O)CS(=O)(=O)CC(=O)Nc1ccc([N+](=O)[O-])cc1OC,2.7,9.7,1.1,19.7*,-8.2,-4.8
COc1ccc(CC2=CC(=O)c3ccccc3C2=O)cc1,6.9,-5.3,8.8,1.8,33.1*,11.2
COC(=O)C[C@H]1C[C@H]2c3cc(NC(=O)Cc4ccncc4)ccc3O[C@H]2[C@@H](CO)O1,0.4,-0.9,0.5,-3.3,7.0,11.7
Oc1cccc(-c2ccc3nccn3c2)c1,-1.8,5.5,1.8,-1.9,-17.9,-8.6
COc1ccc(CCNS(=O)(=O)c2ccc3c(c2)NC(=O)CCS3)cc1OC,5.7,5.9,0.5,20.2*,-15.8,-6.1
CCOC(=O)C1CCCN(CC(=O)Nc2cc(C)cc(C)c2)C1 (centres undefined),1.3,2.2,0.1,0.2,-4.7,2.6
CCOC(=O)Nc1ccc2c(c1)N(C(=O)C(C)N1CCCC1)c1ccccc1CC2 (centres undefined),-6.8,-15.7,1.0,-24.2,60.0*,23.9
COc1ccc(C(=O)C2CCCN(C(=O)c3cccc(Cn4cccn4)c3)C2)cc1F (centres undefined),-0.1,0.9,6.4,-4.6,-7.0,20.5
Cc1ccc(-n2ncc(C#N)c2/N=C/N2CCOCC2)cc1,-4.7,21.6*,1.3,-6.6,-1.4,8.8
CN(C)S(=O)(=O)c1cccc(CSCc2cccc(S(=O)(=O)N(C)C)c2)c1,11.1,-10.5,14.8,-15.5,19.4,41.1*
CCCn1c(NC(=O)CN2C(=O)NC3(CCCCC3)C2=O)nc2ccccc21,-1.2,-2.8,1.5,1.9,-3.0,-3.6
SMILES,CHRM5 agonist,M4 PAM,CHRM4 agonist,CHRM5 PAM,M4 antag,M5 antag
CCCCN(C(=O)CCC(=O)Nc1cc(C)on1)C(C(=O)NC1CCCC1)c1ccccc1C (centres undefined),-3.0,-4.4,-3.1,-1.4,3.4,11.0
Cc1cc(Br)cn2c(Cc3ccccc3)c(-c3cccc(Br)c3)nc12,-0.2,0.2,1.1,-2.0,-1.1,2.4
COc1ccccc1CNC(=O)Cn1c(=O)oc2cc(S(=O)(=O)N3CCCC3)ccc21,4.8,0.8,4.8,-5.3,-4.8,3.0
CCc1ccc(CNC(=O)CCS(=O)(=O)Cc2ccc(C)cc2)cc1,-2.9,17.1,2.5,3.3,2.1,-0.8
Nc1nc(Cl)cc(N2CCC(c3cc(-c4ccc(Cl)cc4)n[nH]3)CC2)n1,13.9,-7.3,25.9,-25.1,35.6*,39.2*
COc1ccc(C(CNC(=O)c2cccc(NS(=O)(=O)c3ccccc3)c2)N(C)C)cc1 (centres undefined),-8.2,-13.9,1.9,-7.1,30.6*,13.7
CN1CSC2=C(C#N)C(c3cccc(OCc4ccccc4)c3)CC(=O)N2C1 (centres undefined),39.9*,-0.6,5.2,-17.5,-15.0,-5.7
Cc1cccc(-c2nc(CSc3nc4c(c(=O)[nH]3)CCC4)c(C)o2)c1,3.1,20.0*,-1.5,6.5,-21.6,-2.1
O=C(O)c1nn(CC(=O)N2CCCCCC2)c(=O)c2ccccc12,-0.7,-0.9,0.3,1.6,4.1,10.0
COc1ccc(N2CCN(C(=O)C3(S(=O)(=O)c4ccc(C)cc4)CC3)CC2)cc1,-0.1,-3.9,2.2,23.2*,-9.5,-15.0
Cc1onc(-c2c(F)cccc2Cl)c1C(=O)Nc1nccs1,3.7,-3.1,10.8,-2.9,-3.6,2.2
COC(=O)[C@@]1(Cc2ccc(OC)cc2)[C@@H]2C(=CC(=O)[C@H]2CC(=O)C(=O)N2CCCC2)CN1C(=O)c1ccccc1,0.5,15.0,1.7,18.7*,-21.6,-9.0
Nc1cc(=O)[nH]c(SCC(=O)N2N=C(c3ccc4ccccc4c3)CC2c2ccccc2)n1 (centres undefined),-3.5,-10.4,1.1,-5.3,36.0*,5.6
CCCc1cc(=O)[nH]c(SCC(=O)N(C)CC(=O)Nc2ccc(F)cc2)n1,-1.2,-2.6,-0.6,-0.2,-0.7,4.3
OCC[C@@H]1C[C@H](O)[C@@H](O)[C@]2(Cc3ccccc3CCO2)O1,-1.2,16.2,0.6,0.1,-19.0,10.5
CCN(Cc1ccncc1)C(=S)Nc1ccccc1,-2.0,7.0,1.4,-6.9,-11.8,0.5
CCN(C(=O)C1CCCN1S(=O)(=O)c1ccc2c(c1)n(C)c(=O)c(=O)n2C)c1ccccc1 (centres undefined),-1.4,-0.4,-0.1,-0.2,1.4,5.0
COc1ccc(NC(=O)Nc2ccc3c(c2)N(C)C(=O)CS3)cc1Cl,8.6,-14.6,21.6,-23.5,17.4,31.1*
